Screening results as filed in PubChem BioAssay.
Hits are enriched below; roughly 2.9% of the tested compounds scored in any of these assays.
CHO-K1 Ca antag = nonselective inhibitor or artifact in parental CHO-K1 cells; inhibition, % at 3 µM; ATP-induced calcium, Fluo-8 fluorescence; AID 602250; 360,000 compounds, 0.6% hits;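 active means inhibition above a per-plate cutoff, the plate's mean sample inhibition plus 3 SD, cut at about 24% in these data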;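 further: 0% = DMSO plus EC80 ATP and 100% = DMSO alone without ATP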
M1 PAM parental = M1 PAM counterscreen hit in parental CHO-K1 cells. 360,000 compounds, 0.02% hits. AID 602247. activation, % at 3 µM. ATP EC20, Fluo-8 calcium fluorescence; 0% at ATP EC20, 100% at ATP max;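 active means activation above the run cutoff, the mean activation of all test compounds plus 3 SD, cut at about 40% in these data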;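 further: peak over basal fluorescence ratio in a 140 s read after ATP addition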
CHO parental Ca = counter-screen for OX1R antagonists: effect in parental CHO cells | inhibition, % at 5.6 µM | parental CHO-K1, ATP-induced calcium, Fluo-8 fluorescence | 330,000 compounds, 0.63% hits;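 active means inhibition above that plate's mean sample inhibition plus 3 SD, cut at about 26% in these data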;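 further: 0% = ATP-challenged DMSO wells and 100% = DMSO wells without ATP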
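material = parental CHO cells | also added = ATP as calcium-mobilizing challenge | dosing = single point at 5.6 µM | detection = intracellular calcium via Fluo-8 no-wash fluorescent dye | read-out = % inhibition | benchmarks = low control ATP plus DMSO, high control DMSO only | repeats = one well per compound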
OX1R antag-1 = human HCRTR1 antagonism. O43613. CHO/OX1R cells, Fluo-8 calcium fluorescence, orexin A. inhibition, % at 5 µM. 330,000 compounds, 0.43% hits. AID 434989;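 active means inhibition above its plate's threshold, mean inhibition of all tested compounds on the plate plus 3 SD, cut at about 37% in these data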;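 further: 0% = orexin A challenge wells and 100% = SB-334867-A antagonist wells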
Target sequence (O43613 whole entry, looked up): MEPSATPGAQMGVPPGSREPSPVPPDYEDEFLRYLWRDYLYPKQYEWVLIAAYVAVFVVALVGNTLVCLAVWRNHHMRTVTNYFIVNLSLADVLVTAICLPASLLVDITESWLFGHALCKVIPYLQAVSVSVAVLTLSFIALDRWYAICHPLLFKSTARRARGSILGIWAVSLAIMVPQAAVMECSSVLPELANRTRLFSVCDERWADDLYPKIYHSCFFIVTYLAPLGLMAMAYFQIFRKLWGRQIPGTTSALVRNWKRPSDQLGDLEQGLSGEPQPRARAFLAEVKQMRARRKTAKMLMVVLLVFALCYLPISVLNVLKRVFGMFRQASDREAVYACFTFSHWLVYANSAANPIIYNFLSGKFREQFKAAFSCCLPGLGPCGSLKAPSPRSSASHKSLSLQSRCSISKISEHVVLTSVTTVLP
OX1R antag-2 = antagonists of human orexin 1 receptor (OX1R); O43613; OX1R-expressing cells, FRET antagonist read-out; inhibition, % at 6.6 µM; 330,000 compounds, 1.8% hits; AID 485270; in the data active means inhibition mostly above about 38%, no sharp cut-off; inactive means mostly below about 40%;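 further: 0% = agonist challenge alone and 100% = reference antagonist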
CHO-K1 Ca ag = counter-screen for M1 agonists: effect in parental CHO-K1 cells. Fluo-8 calcium fluorescence; scaled to maximal ATP response, vehicle zero. activation, % at 3 µM. 360,000 compounds, 0.48% hits. AID 602248; in the data active means activation above about 15%;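 further: untransfected CHO-K1 host cells lacking M1 receptor as counterscreen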
An asterisk follows results filed as active; . = no result given.

SMILES | CHO-K1 Ca antag | M1 PAM parental | CHO parental Ca | OX1R antag-1 | OX1R antag-2 | CHO-K1 Ca ag
COc1ccc(C2=C(N)c3ccccc3C2=O)cc1 | -5 | 6 | 3 | 0 | 45* | -1
COc1ccc(C(Nc2ccc(S(=O)(=O)NCC3CCCO3)cc2)C(=O)NC(C)(C)C)cc1OC (stereo not drawn) | -6 | 6 | -19 | -11 | 8 | 0
CC1(C(=O)NS(=O)(=O)c2ccc(Cl)cc2)CCN1C(=O)CCC1CCCC1 (stereo not drawn) | -12 | 23 | . | . | . | 0
Cc1ccc(S(=O)(=O)Nc2cccnc2)cc1 | -8 | 21 | -6 | -4 | 0 | 4
CCOc1cc(OCC)cc(C(=O)N2CCC[C@H]2C(=O)N2CCC[C@H]2C(=O)NCc2ccc(F)cc2F)c1 | -30 | 23 | . | . | . | 2
CCS(=O)(=O)c1nc(S(=O)(=O)c2ccc(C)cc2)c(N2CCN(C)CC2)s1 | -16 | -10 | -11 | -7 | -2 | 1
CC(C)c1ccc(NC(=O)Cn2nnc(C(=O)NCc3ccco3)c2N)cc1 | -9 | -1 | -9 | -15 | 3 | 1
O=C(CSc1cccc[n+]1[O-])c1cc2ccccc2o1 | 3 | -5 | 0 | -2 | 72* | 0
COc1cc(CNCc2ccccn2)ccc1OCc1ccc(Cl)cc1Cl | 25* | 3 | 9 | 0 | 16 | 0
CCN(CC)CCCN=C1N[C@@H](c2cccc(F)c2)C(C(=O)OC)=C(C)N1Cc1ccccc1 | 11 | -19 | -15 | 6 | 4 | -1
COC(=O)c1sccc1NC(=S)N1CCN(c2cccc(C)c2C)CC1 | 24* | -15 | -26 | -17 | -3 | 0
CSc1ccc(C(=O)N2CCc3ccc(NC(=O)c4ccccn4)cc3C2)cc1 | 7 | -21 | -11 | -33 | 29 | 6
CC(=O)Nc1ccc(N=c2cc([N+](=O)[O-])cc(Cl)n2O)cc1 | -12 | 9 | -2 | -5 | 66* | 1
O=C(CSc1cccs1)Nc1cccc2ccccc12 | -17 | 18 | -11 | -3 | 29 | 1
O=c1[nH]c2cc(Cl)c(Br)cc2o1 | -3 | 15 | . | . | . | 16*
O=C1C(=O)N(CCN2CCOCC2)C(c2cccnc2)/C1=C(/O)c1ccccc1 (stereo not drawn) | . | . | 17 | -4 | 7 | .
COC(=O)c1ccc2c(c1)C(C)(C)C(/C=C/c1ccc(OC)c(OC)c1OC)=[N+]2C | -4 | 14 | 8 | 5 | 7 | 0
CCNc1ccc2noc3c2c1C(=O)c1ccccc1-3 | 27* | -2 | 42* | 103* | 123* | 51*
N#C/C(=C/c1ccc(-c2ccc(S(N)(=O)=O)cc2)o1)C(=O)Nc1ccccc1 | 28* | 11 | 7 | 0 | 37 | 4
S=c1nc2ccccc2c2nc(-c3ccccc3Cl)[nH]n12 | -7 | -11 | -7 | -6 | 57* | 1
C[C@H](CO)N1C[C@H](C)[C@@H](CN(C)C(=O)Nc2ccc(C(F)(F)F)cc2)Oc2c(NC(=O)Nc3ccc(C(F)(F)F)cc3)cccc2C1=O | -10 | 21 | 41* | 24 | 9 | 3
CCOC(=O)CNC(=O)C1c2ccccc2Oc2ccccc21 | -1 | 1 | -14 | -13 | 7 | 0
COc1ccc(-c2cc(C(=O)Nc3ccccc3SC)no2)cc1 | -20 | 8 | -8 | -12 | 18 | 1
O=C(O)CCCNc1cc(N2CCN(C(=O)c3ccco3)CC2)c2noc3c2c1C(=O)c1ccccc1-3 | -8 | 8 | -16 | -20 | 58* | 1
O=C(CSc1nnc(COc2ccccc2F)n1-c1ccccc1)NC1CCS(=O)(=O)C1 (stereo not drawn) | 28* | -13 | -4 | -12 | 10 | 0
SMILES | CHO-K1 Ca antag | M1 PAM parental | CHO parental Ca | OX1R antag-1 | OX1R antag-2 | CHO-K1 Ca ag
Cc1cc(/C=C(\C#N)C(=O)Nc2ccc(F)cc2)c(C)n1-c1ccc(N2CCOCC2)c([N+](=O)[O-])c1 | -8 | 16 | -7 | -21 | 10 | 1
CCOC(=O)CC1C(=O)NCCN1C(=O)c1ccc(Cl)c(Cl)c1 (stereo not drawn) | -14 | 74* | -3 | -13 | -2 | 4
CCCOC(=O)c1ccc(OCC(O)CN2C(=O)NC(C)(C)C2=O)cc1 (stereo not drawn) | 4 | -5 | 99* | -7 | 19 | 1
CC1CCN(C(=O)COC(=O)c2ccc([N+](=O)[O-])o2)CC1 | -10 | 19 | -3 | -5 | 42* | 0
CNC(=O)/C(C#N)=C\c1cc(C)n(-c2ccc(N3CCOCC3)cc2)c1C | 31* | -15 | 5 | -3 | 23 | 3
CCOc1ccccc1C(=O)Nc1ccsc1C(=O)OC | -12 | 27 | -15 | -20 | 69* | 0
COc1ccccc1-c1noc2c1C(=O)NCC2 | 1 | -12 | . | . | . | 0
COc1cccc(OCC(=O)N(Cc2nc(-c3ccc(Cl)cc3)no2)C(C)C)c1 | -4 | 10 | -16 | -10 | 47* | 0
N#Cc1cn(CCOC(=O)c2cccc(C(F)(F)F)c2)c(=O)[nH]c1=O | 37* | -13 | -8 | -11 | 14 | 1
O=C(NCCc1ccccc1)C(=O)NCC1OCCN1S(=O)(=O)c1ccc2c(c1)OCCO2 (stereo not drawn) | 0 | 3 | -9 | 5 | 30 | 19*
COc1ccc(NCc2nnc(SCC(=O)Nc3ccccc3)n2C)cc1 | -3 | 16 | -7 | -10 | 11 | 1
O=C(O)c1ccc(Sc2nnnn2-c2ccccc2)c([N+](=O)[O-])c1 | 10 | 3 | -6 | -8 | 62 | 0
COc1cc2c(cc1OC)CN(C(=O)c1ccc([N+](=O)[O-])o1)CC2 | -5 | 7 | -19 | -23 | 46* | 1
Cc1onc(-c2ccccc2Cl)c1C(=O)NCC(=O)O | -7 | 11 | -7 | -10 | 8 | 1
COCCNc1nc(NCc2ccccc2)nc2ccsc12 | 95* | -16 | . | . | . | 77*
N#Cc1c(=O)c2nc(NCc3ccccc3)ncc2n2ccccc12 | -7 | -4 | -3 | 13 | 62* | 0
O=C(Nc1ccccc1C(=O)Nc1nnc(C(F)(F)F)s1)c1ccccc1 | 26* | -10 | 59* | 54* | 72* | 9
CN(C(=O)COC(=O)c1ccccc1NCc1ccco1)c1c(N)n(Cc2ccccc2)c(=O)[nH]c1=O | -4 | -8 | -18 | -10 | 64* | 0
CC(C)(C)c1ccc(OCC(=O)Nc2ccncc2)c(Br)c1 | 20 | -7 | 47* | -19 | 35 | 11
CCn1c(=NC(=O)CCS(=O)(=O)c2ccccc2)sc2cccc(OC)c21 | -5 | 8 | 56* | 12 | 25 | 2
O=C(C1CCCN(S(=O)(=O)c2cccc3nsnc23)C1)N1CCCCCC1 (stereo not drawn) | -9 | 6 | -14 | 1 | 36 | 1
COc1cc(OC)cc(C(=O)N(Cc2cc3cc(C)ccc3[nH]c2=O)C(C)C)c1 | 10 | -5 | -10 | 1 | 68 | 0
Nc1c(O)cccc1C(=O)O | -6 | 11 | 1 | 4 | 61* | 0
CC(=O)c1ccc(NC(=O)Nc2cccc(Cl)c2)cc1 | 34* | -5 | 38* | 35 | 72* | 13
